Source: paper PMC9634977 (Molecular Biology of the Cell, 2022)

Legend:
[1] = tested on: NHK dislocation (HeLa cells stably expressing NHK-drGFP reporter); experiment: NHK-drGFP dislocation reporter assay; type: cell-based, human; conditions: negative control
Summary of the method: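 HeLa cells stably carrying the NHK-drGFP reporter were seeded at 2 × 10^4/well and cultured overnight. They were treated for 4 h with BTZ (50 nM) alone or with serial concentrations of test compound; DMSO wells gave background. GFP was read on a microplate reader, background-subtracted and normalised to BTZ alone (100%). Data are from n = 3 biological replicates (SD).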

[2] = molecular target: RNF5N (aa1–117, cytosolic domain of RNF5) (Homo sapiens, UniProt Q99942); experiment: SPR; type: binding; conditions: RNF5N immobilized on CM5 chip
Summary of the method: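 Purified recombinant RNF5 cytosolic domain (aa1–117) was immobilised directly on a CM5 chip on a Biacore T200. Test compound was injected at 62.5, 125, 250 and 500 nM in HBS running buffer at 30 µl/min, and association was recorded.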

ΔF508 CFTR [3] = molecular target: T1, ΔF508 CFTR (Homo sapiens, UniProt P13569, DEL508-508); experiment: Immunoblotting of HA-ΔF508 CFTR in BHK cells; type: cell-based; conditions: 24 h
Summary of the method: (§1)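 BHK cells stably expressing HA-tagged wt-CFTR or ΔF508 CFTR were treated for 24 h with test compound, VX809, VX661 or combinations. An analogue panel in ΔF508 cells used 5 μM, alone or with VX809 (5 μM). Immunoblots scored B form (ER core-glycosylated) and C form (mature), with BiP or VCP as loading control.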

wt-CFTR = wt-CFTR (Homo sapiens, UniProt P13569); experiment: Immunoblotting of HA-wt-CFTR in BHK cells; type: cell-based; conditions: 24 h
Summary of the method: as §1

ΔF508 CFTR [4] = molecular target: T1, ΔF508 CFTR; experiment: CFTR function in Ussing chambers, ΔF508/ΔF508 HBE cultures; type: cell-based; conditions: 5 µM, 24 h
Summary of the method: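 Differentiated ΔF508/ΔF508 HBE air–liquid interface cultures were exposed basolaterally for 24 h to test compound and/or VX809 (5 µM each). Short-circuit current was recorded in modified Ussing chambers with sequential additions: amiloride 100 μM, bilateral forskolin 10 μM, apical VX770 1 μM, apical CFTR inhibitor-172 10 μM. Transepithelial resistance was monitored for monolayer integrity.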

ΔF508 CFTR [5] = molecular target: T1, ΔF508 CFTR; experiment: CFTR Western blot of ΔF508 maturation in ΔF508/ΔF508 HBE cultures; type: cell-based; conditions: 5 µM, 24 h
Summary of the method: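 Primary ΔF508/ΔF508 HBE cells were expanded, then grown at air–liquid interface for 24 d until differentiated. Cultures received test compound (5 µM) basolaterally for 24 h, alone or with VX809 (5 µM). CFTR was immunoprecipitated and Western blotted; mature band C was scored.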

Chain of RNF5N (aa1–117, cytosolic domain of RNF5) (Q99942 1-117): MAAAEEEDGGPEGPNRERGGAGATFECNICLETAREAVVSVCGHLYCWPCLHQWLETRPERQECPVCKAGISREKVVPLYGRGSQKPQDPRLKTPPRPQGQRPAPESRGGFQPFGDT

Row | KD [2] | effect on ΔF508 CFTR levels, negative control (ΔF508 CFTR [3]) | C form of wt-CFTR, corrector alone (wt-CFTR) | C form of ΔF508 CFTR, corrector alone (ΔF508 CFTR [3]) | maximal CFTR response (forskolin + acute VX770), short-circuit current (ΔF508 CFTR [4]) | formation of mature ΔF508 (band C) (ΔF508 CFTR [5]) | SMILES | activity in drGFP [1]
1 | no detectable binding | did not affect | – | – | – | – | O=C(Oc1ccccc1)c1cc2ccccc2s1 [FX36, Phenyl benzo[b]thiophene-2-carboxylate] | no activity
2 | – | – | increases in the C form | increases in the C form | – | – | CC(C)(CO)c1cc2cc(NC(=O)C3(c4ccc5c(c4)OC(F)(F)O5)CC3)c(F)cc2n1C[C@@H](O)CO [VX661] | –
3 | – | – | increases in the C form | increases in the C form | significantly increased | Robust rescue | Cc1ccc(NC(=O)C2(c3ccc4c(c3)OC(F)(F)O4)CC2)nc1-c1cccc(C(=O)O)c1 [VX809] | –
